Experimental data gathered from unrelated publications.
Read-out: metabolic stability
Sample: liver microsomes

CCOc1ccc2ccc(=O)oc2c1
microsomal CLint (mouse; 1 µM, pH 7.4): 522 µL/min/mg

CCOC(=O)c1c(-c2cccc(Br)c2)[nH]c2cc(OC)c(F)cc2c1=O
microsomal CLint (female CD-1 mouse; 19.8 µM, pH 7.4): < 4 µL/min/mg

O=C(C1CCSCC1)N1CC(=O)N2CCc3ccccc3[C@@H]2C1
microsomal CLint (mouse; 0.1 µM, pH 7.4): 324 µL/min/mg

CC1=C(C(N)=O)C(=O)/C(=C\c2cc(C)n(-c3ccccc3C(F)(F)F)c2C)N1
microsomal CLint (mouse; 1 µM): 93 µL/min/mg

CCOC(=O)c1c(-c2cccc(Oc3ccccc3)c2)[nH]c2cc(OC)ccc2c1=O
microsomal CLint (female CD-1 mouse; 19.8 µM, pH 7.4): > 15 µL/min/mg

CCOC(=O)C1=C(C)N/C(=C/c2cc(C)n(Cc3ccc(C(F)(F)F)cc3)c2C)C1=O
microsomal CLint (mouse; 1 µM): 103 µL/min/mg

N#CC1CCCN(c2nc(-c3ccccn3)nc3ccccc23)C1 (stereo not shown)
microsomal CLint (mouse): 93 µL/min/mg

Cc1cc(NC(=O)Nc2ccc3c(c2)OC(F)(F)O3)cc(C(F)(F)F)n1
microsomal CLint (mouse): 36 µL/min/mg

c1ccc(C2CCN(c3nc(-c4cnn5cccnc45)nc4ccccc34)C2)nc1 (stereo not shown)
microsomal CLint (mouse): 153 µL/min/mg

CCC(F)(F)c1nc2nc(C)cc(Nc3ccc(C(F)(F)F)cc3)n2n1
microsomal CLint (mouse; 1 µM, pH 7.4): < 10 µL/min/mg

N#CC1CCN(c2nc(-c3ccccn3)nc3ccccc23)CC1
microsomal CLint (mouse): 105 µL/min/mg

Clc1ccc(COc2cncc(-c3cnn(C4CCNCC4)c3)c2)c(Cl)c1
microsomal CLint (mouse): 28.9 µL/min/mg

c1ccc(CCNc2nc(-c3ccccn3)nc3ccccc23)nc1
microsomal CLint (mouse): 336 µL/min/mg

Cc1cc(Nc2ccc(S(F)(F)(F)(F)F)cc2)n2ccnc2n1
microsomal CLint (mouse): 30 µL/min/mg

Oc1ccc(-c2nc(N3CCC(c4ccccn4)C3)c3ccccc3n2)cc1 (stereo not shown)
microsomal CLint (mouse): 388 µL/min/mg

CCC(F)(F)c1nc2nc(C)cc(Nc3ccc(S(F)(F)(F)(F)F)cc3)n2n1
microsomal CLint (mouse; 1 µM, pH 7.4): < 10 µL/min/mg

CCOC(=O)c1c(-c2cccc(Cl)c2)[nH]c2cc(OC)c(F)cc2c1=O
microsomal CLint (female CD-1 mouse; 19.8 µM, pH 7.4): < 4 µL/min/mg

c1ccc(CN2CCN(c3nc(-c4ccccn4)nc4ccccc34)CC2)cc1
microsomal CLint (mouse): 393 µL/min/mg

Cc1cc(Nc2ccc(S(F)(F)(F)(F)F)cc2)n2nc(C(C)(F)F)nc2n1
microsomal CLint (mouse; 1 µM, pH 7.4): < 10 µL/min/mg
